Assay results as given in ChEMBL document CHEMBL1122366, “Potential antiatherosclerotic agents. 3. Substituted benzoic and non benzoic acid analogues of cetaben” (1983).

Key:
[1] = test system: Rattus norvegicus; test: In vivo sterol lowering activity when dosed as 0.01 % of the diet; format: functional
In short: (§1)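 Normal rats were dosed in the diet. Serum sterol and triglyceride levels were measured and expressed as the mean percent of control values. Significance versus control was reported at p < 0.05, 0.01 and 0.001.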

[2] = test system: Rattus norvegicus; test: In vivo triglyceride lowering activity dosed at 0.10 % of the diet.; format: functional; in short: as §1
[3] = test system: Rattus norvegicus; test: In vivo sterol lowering activity when dosed as 0.03 % of the diet; format: functional; in short: as §1
[4] = test system: Rattus norvegicus; test: In vivo sterol lowering activity at dose of 0.10 % of the diet; format: functional; in short: as §1
[5] = test system: Rattus norvegicus; test: In vivo triglyceride lowering activity when dosed as 0.01 % of the diet; format: functional; in short: as §1
[6] = test system: Rattus norvegicus; test: In vivo triglyceride lowering activity when dosed at 0.05 % of the diet
[7] = test system: Rattus norvegicus; test: In vivo triglyceride lowering activity when dosed at 0.03 % of the diet; format: functional; in short: as §1
[8] = biological target: T1, Sterol O-acyltransferase 1 (Rattus norvegicus) (UniProt O70536); test: In vitro inhibition of acyl coenzyme A:cholesterol acyltransferase; design: concentration or dose not given beside the values; conditions: concentration not given here
T1 sequence (whole entry): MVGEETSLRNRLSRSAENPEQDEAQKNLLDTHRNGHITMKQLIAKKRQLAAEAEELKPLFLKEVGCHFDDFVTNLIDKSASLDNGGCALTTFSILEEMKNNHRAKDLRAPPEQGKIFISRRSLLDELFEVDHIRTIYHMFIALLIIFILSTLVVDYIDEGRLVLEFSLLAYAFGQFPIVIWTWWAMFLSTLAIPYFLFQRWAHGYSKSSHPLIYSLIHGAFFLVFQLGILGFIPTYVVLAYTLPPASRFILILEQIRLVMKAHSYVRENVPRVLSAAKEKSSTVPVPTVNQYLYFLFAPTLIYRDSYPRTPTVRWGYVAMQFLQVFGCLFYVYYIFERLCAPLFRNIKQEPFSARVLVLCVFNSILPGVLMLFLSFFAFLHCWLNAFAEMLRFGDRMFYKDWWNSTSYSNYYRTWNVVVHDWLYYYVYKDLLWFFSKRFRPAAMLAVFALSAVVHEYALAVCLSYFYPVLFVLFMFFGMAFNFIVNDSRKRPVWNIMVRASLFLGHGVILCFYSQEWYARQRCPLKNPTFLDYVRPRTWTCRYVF
In short: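 Enzyme fatty acyl-CoA:cholesterol acyltransferase (ACAT), assayed in vitro at a single drug concentration of 5.2 μg/mL. The value is the mean percent inhibition of enzyme activity.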

[9] = test system: Rattus norvegicus; test: In vivo triglyceride lowering activity when dosed as 0.025 % of the diet

| SMILES | serum sterol level, % of control [1] [%] | serum triglyceride, percent of control [2] [%] | serum sterol level, percent of control [3] [%] | serum sterol level, percent of control [4] [%] | serum triglyceride level, percent of control [5] [%] | Diet [6] [%] | serum triglyceride level, percent of control [7] [%] | inhibition [8] [%] | Diet [7] [%] | Diet [9] [%] |
| --- | --- | --- | --- | --- | --- | --- | --- | --- | --- | --- |
| CCCCCCCCCCCCCCCCNc1ccc(C(=O)O)c(OC)c1 | 104 | 77 | 105 | 98 | 75 | <66 | – | – | – | – |
| CCCCCCCCCCCCCCCCNc1ccc(C(=O)OCC(=O)OC)cc1 | 84 | 74 | <76 | <71 | 79 | – | 72 | < 24 | – | – |
| CCCCCCCCCCCCCCCCNc1ccc(C(=O)OC2COC(c3ccccc3)OC2)cc1 (stereo not drawn) | 95 | 78 | 91 | 99 | 103 | – | – | 0 | 68 | – |
| CCCCCCCCCCCCCCCCNc1ccc(C=O)cc1 | 91 | <53 | 92 | <85 | <66 | – | <64 | < 30 | – | – |
| CCCCCCCCCCCCCCCCNC1CCC(C(=O)OC)CC1 (stereo not drawn) | 99 | <63 | 92 | <71 | 78 | – | 88 | < 37 | – | – |
| CCCCCCCCCCCCCCCCNc1ccc(C(=O)C(C(=O)OCC)C(=O)OCC)cc1 | 100 | <59 | 96 | <87 | <68 | – | <66 | 9 | – | – |
| CCCCCCCCCCCCCCCCNc1ccc(C(C)(C)C(=O)O)cc1 | 93 | 116 | 111 | 107 | 109 | – | 121 | < 27 | – | – |
| CCCCCCCCCCCCCCCCNc1ccc(C(=O)OCCCO)cc1 | 94 | <46 | <82 | <68 | <67 | – | <74 | 14 | – | – |
| CCCCCCCCCCCCCCCCNC1CCC(C(=O)O)CC1 (stereo not drawn) | 97 | 71 | <86 | <75 | 75 | – | 79 | < 48 | – | – |
| CCCCCCCCCCCCCCCCNc1ccc(C(=O)O)cc1F | 108 | <49 | 98 | <79 | 91 | – | 89 | < 27 | – | – |
| CCCCCCCCCCCCCCCCNc1ccc(C(=O)O)c(F)c1 | 93 | <40 | <77 | <75 | 77 | – | 79 | 57 | – | – |
| CCCCCCCCCCCCCCCCNc1ccc(C(=O)CCC(=O)O)cc1 | 116 | <66 | 100 | 109 | – | – | <72 | 16 | – | <82 |
